Experimental findings from ChEMBL document CHEMBL1146867, “Novel antibacterial class: a series of tetracyclic derivatives” (J Med Chem, 2006) are described below.

≈ marks a conversion by molar mass, not a printed value.

What all share (type): functional
Test [1] relates to Streptococcus pneumoniae. Put plainly: Inhibition on Streptococcus pneumoniae translation by uncoupled translation assay. Put shortly: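 The assay was cell-free and translation-only (uncoupled), using S. pneumoniae material. Dried test compound was mixed with S30 extract, luciferase-encoding mRNA and a complete amino acid mix. The mix was incubated to allow translation, and the reaction was stopped with kanamycin. Luciferin reagent was then added, and read-out was by flash luminescence. Results are given as IC50.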

The subject of test [2] is Streptococcus pneumoniae. Put plainly: Antibacterial activity against quinolone-resistant Streptococcus pneumoniae ATCC 7257. Put shortly:
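MIC by broth microdilution following National Committee for Clinical Laboratory Standards methods for dilution susceptibility testing of aerobically growing bacteria, against the quinolone-resistant S. pneumoniae strain 7257.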

For test [3], the system named is Streptococcus pneumoniae. Put plainly: Antibacterial activity against quinolone-susceptible Streptococcus pneumoniae ATCC 6303. The method, boiled down:
(§1)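 MICs were determined by broth microdilution following the National Committee for Clinical Laboratory Standards method for aerobically growing bacteria.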

In another test the test system is Haemophilus influenzae. Put plainly: Antibacterial activity against quinolone-susceptible Haemophilus influenzae 1435. Put shortly:
as §1

Another test deals with JIYOYE. Put plainly: Cytotoxicity against human B cells by Jijoye assay. Conditions: read-out: LD50 (the source's name).
In test [4] the test system is Streptococcus pneumoniae. Put plainly: Inhibition on Streptococcus pneumoniae translation by transcription/translation coupled assay.

In the case of `C=CC[C@@H]1Oc2cc3c(O)c(C(=O)O)cnc3nc2N2CCC[C@@H]12`, the IC50 with Streptococcus pneumoniae [1] turned out to be 47 µM. Further, the values for the MIC in the test with Streptococcus pneumoniae [2], against Streptococcus pneumoniae [3] and with Haemophilus influenzae were 8 µg/mL (≈ 24.4 µM), more than 64 µg/mL and 64 µg/mL (≈ 196 µM), respectively. In addition, in the test on JIYOYE, the CC50 was more than 100 µg/mL.

Take `CC(C)(C)n1cc(C(=O)O)c(=O)c2cc3c(nc21)N1CCC[C@H]1C(=O)N3`: in the test on Streptococcus pneumoniae [1], the IC50 is more than 200 µM. Moreover, the MIC was more than 64 µg/mL against Streptococcus pneumoniae [2], more than 64 µg/mL with Streptococcus pneumoniae [3] and more than 32 µg/mL in the test on Haemophilus influenzae. In the test on JIYOYE, the CC50 was more than 100 µg/mL.

Regarding `O=C(O)c1cnc2nc3c(cc2c1O)OC[C@@H]1C[C@@H](O)CN31`, the IC50 in the test on Streptococcus pneumoniae [1] worked out at 6.9 µM. The MIC against Streptococcus pneumoniae [2] amounted to 16 µg/mL (≈ 52.8 µM); against Streptococcus pneumoniae [3], 64 µg/mL (≈ 211 µM); in the test on Haemophilus influenzae, 16 µg/mL (≈ 52.8 µM). The CC50 in the test with JIYOYE was more than 100 µg/mL.

Compound `O=C(O)c1cnc2nc3c(cc2c1O)OCCN3` yielded an IC50 with Streptococcus pneumoniae [1] of 100 µM. The MIC is more than 64 µg/mL with Streptococcus pneumoniae [2], more than 64 µg/mL against Streptococcus pneumoniae [3] and 32 µg/mL (≈ 129 µM) in the test on Haemophilus influenzae. In addition, in the test with JIYOYE, the CC50 was more than 100 µg/mL.

For `O=C(O)c1cnc2nc3c(cc2c1O)OC[C@@H]1CCN31`, in the test with Streptococcus pneumoniae [1], it took 7.5 µM to reach half-maximal inhibition (IC50). Also, the MIC was 2 µg/mL (≈ 7.32 µM) against Streptococcus pneumoniae [2], 16 µg/mL (≈ 58.6 µM) in the test on Streptococcus pneumoniae [3] and 8 µg/mL (≈ 29.3 µM) in the test with Haemophilus influenzae. In addition, the CC50 with JIYOYE is more than 100 µg/mL.

As to `C[C@@H]1Oc2cc3c(O)c(C(=O)O)cnc3nc2N2CCC[C@@H]12`, in the test with Streptococcus pneumoniae [1], the IC50 was found to be 8.7 µM. The MIC amounted to 4 µg/mL (≈ 13.3 µM) in the test with Streptococcus pneumoniae [2], 8 µg/mL (≈ 26.6 µM) in the test on Streptococcus pneumoniae [3] and 32 µg/mL (≈ 106 µM) in the test with Haemophilus influenzae. In the test with JIYOYE, the CC50 is more than 100 µg/mL.

In the test on Streptococcus pneumoniae [1], `O=C(O)c1cnc2nc3c(cc2c1O)OCC1CCCCN31` (stereo unspecified) returned an IC50 of 63 µM. Also, the MIC is 16 µg/mL (≈ 53.1 µM) against Streptococcus pneumoniae [2], more than 64 µg/mL against Streptococcus pneumoniae [3] and 8 µg/mL (≈ 26.6 µM) against Haemophilus influenzae. Also, the CC50 with JIYOYE was more than 100 µg/mL.

Compound `C=CCC12CCCN1c1nc3ncc(C(=O)O)c(O)c3cc1OC2` (stereo unspecified) yielded an IC50 in the test with Streptococcus pneumoniae [1] of more than 300 µM. In addition, the MIC against Streptococcus pneumoniae [2], with Streptococcus pneumoniae [3] and against Haemophilus influenzae was more than 64 µg/mL each time. The CC50 in the test on JIYOYE is more than 100 µg/mL.

Turning to `CN1C[C@@H]2CCCN2c2nc3ncc(C(=O)O)c(O)c3cc21`, it took 0.89 µM to reach half-maximal inhibition in the test on Streptococcus pneumoniae [1] (IC50). Further, the MIC against Streptococcus pneumoniae [2] stood at 2 µg/mL (≈ 6.66 µM); against Streptococcus pneumoniae [3], 8 µg/mL (≈ 26.6 µM); against Haemophilus influenzae it was 8 µg/mL (≈ 26.6 µM). Moreover, the CC50 in the test with JIYOYE is more than 100 µg/mL.

On to `O=C(O)c1cnc2nc3c(cc2c1O)OC[C@@H]1CCCN31`, for which half-maximal inhibition with Streptococcus pneumoniae [1] (IC50) required 5.2 µM. Besides, the MIC was determined as 1 µg/mL (≈ 3.48 µM) in the test on Streptococcus pneumoniae [2], 4 µg/mL (≈ 13.9 µM) against Streptococcus pneumoniae [3] and 2 µg/mL (≈ 6.96 µM) with Haemophilus influenzae. Besides, the CC50 with JIYOYE is more than 100 µg/mL.

Consider `CN1CCOc2cc3c(O)c(C(=O)O)cnc3nc21`, for which half-maximal inhibition with Streptococcus pneumoniae [1] (IC50) required 70 µM. The MIC was 32 µg/mL (≈ 122 µM) with Streptococcus pneumoniae [2], more than 64 µg/mL in the test with Streptococcus pneumoniae [3] and 32 µg/mL (≈ 122 µM) against Haemophilus influenzae. In the test with JIYOYE, the CC50 was more than 100 µg/mL.

In the test on Streptococcus pneumoniae [1], `O=C(O)c1cnc2cc(N3CCNCC3)c(F)cc2c1O` yielded an IC50 of 141 µM. Also, the MIC in the test on Streptococcus pneumoniae [2] and in the test on Streptococcus pneumoniae [3] was more than 64 µg/mL in each case.

`O=C(O)c1cnc2nc3c(cc2c1O)NC(=O)[C@@H]1CCCN31` displayed an IC50 in the test with Streptococcus pneumoniae [1] of 22 µM. In addition, the MIC against Streptococcus pneumoniae [2], in the test with Streptococcus pneumoniae [3] and in the test with Haemophilus influenzae was more than 64 µg/mL in each case. Also, the CC50 in the test with JIYOYE is more than 100 µg/mL.

In the case of `CC12CCCN1c1nc3ncc(C(=O)O)c(O)c3cc1OC2` (stereo unspecified), the IC50 in the test on Streptococcus pneumoniae [1] was found to be 107 µM. For the same compound, the MIC against Streptococcus pneumoniae [2] is 32 µg/mL (≈ 106 µM); in the test on Streptococcus pneumoniae [3], more than 64 µg/mL; in the test on Haemophilus influenzae it was 32 µg/mL (≈ 106 µM). In the test on JIYOYE, the CC50 is more than 100 µg/mL.

Take `CC(=O)N1C[C@@H]2CCCN2c2nc3ncc(C(=O)O)c(O)c3cc21`: in the test on Streptococcus pneumoniae [1], the IC50 was 7 µM. The MIC was found to be 16 µg/mL (≈ 48.7 µM) against Streptococcus pneumoniae [3] and 4 µg/mL (≈ 12.2 µM) against Haemophilus influenzae.

`O=C(O)c1cn(C2CC2)c2nc3c(cc2c1=O)OC[C@@H]1CCCN31` registered an IC50 in the test on Streptococcus pneumoniae [1] of more than 100 µM. The figures for the MIC with Streptococcus pneumoniae [2] and in the test with Streptococcus pneumoniae [3] were 8 µg/mL (≈ 24.4 µM) and more than 64 µg/mL, respectively.

Take `O=C(O)c1cnc2nc(N3CCC[C@@H]3CO)c(F)cc2c1O`: the MIC against Streptococcus pneumoniae [2], with Streptococcus pneumoniae [3] and in the test on Haemophilus influenzae was more than 64 µg/mL in each case. Besides, the CC50 with JIYOYE is more than 100 µg/mL. The compound also showed an IC50 with Streptococcus pneumoniae [4] of 75 µM.

In the case of `O=C(O)c1cnc2nc(N3CCCC3)c(F)cc2c1O`, the figures for the MIC in the test with Streptococcus pneumoniae [2], with Streptococcus pneumoniae [3] and in the test on Haemophilus influenzae were 4 µg/mL (≈ 14.4 µM), 16 µg/mL (≈ 57.7 µM) and less than 1 µg/mL, respectively. Moreover, the CC50 in the test on JIYOYE is more than 100 µg/mL.

`C=CC[C@H]1Oc2cc3c(O)c(C(=O)O)cnc3nc2N2CCC[C@@H]12` had a half-maximal inhibitory concentration (IC50) in the test with Streptococcus pneumoniae [1] of more than 300 µM. The MIC against Streptococcus pneumoniae [2], against Streptococcus pneumoniae [3] and in the test on Haemophilus influenzae was more than 64 µg/mL throughout. Besides, the CC50 in the test with JIYOYE is more than 100 µg/mL.

In the test with Streptococcus pneumoniae [1], `O=C(O)c1cnc2nc3c(cc2c1O)NC[C@@H]1CCCN31` displayed an IC50 of 10 µM. In addition, the values for the MIC with Streptococcus pneumoniae [2], in the test on Streptococcus pneumoniae [3] and against Haemophilus influenzae were 8 µg/mL (≈ 27.9 µM), 16 µg/mL (≈ 55.9 µM) and 8 µg/mL (≈ 27.9 µM), respectively. Besides, the CC50 with JIYOYE turned out to be 18 µg/mL (≈ 62.9 µM).

`CCN1CCOc2cc3c(O)c(C(=O)O)cnc3nc21`: inhibition in the test on Streptococcus pneumoniae [1] was half-maximal at 84 µM (IC50). In addition, the figures for the MIC with Streptococcus pneumoniae [2], against Streptococcus pneumoniae [3] and against Haemophilus influenzae were 32 µg/mL (≈ 116 µM), more than 64 µg/mL and 64 µg/mL (≈ 233 µM), respectively. Also, the CC50 in the test with JIYOYE was more than 100 µg/mL.

In turn, `O=C(O)c1cnc2nc3c(cc2c1O)N(c1ccccc1)C[C@@H]1CCCN31` yielded an IC50 in the test on Streptococcus pneumoniae [1] of 64 µM. Moreover, the MIC in the test with Streptococcus pneumoniae [2], against Streptococcus pneumoniae [3] and in the test on Haemophilus influenzae was more than 64 µg/mL throughout. Further, the CC50 in the test on JIYOYE is more than 100 µg/mL.

Compound `COc1ccc(Cn2cc(C(=O)O)c(=O)c3cc4c(nc32)N2CCC[C@H]2CO4)c(OC)c1` returned an IC50 in the test on Streptococcus pneumoniae [1] of 57 µM. The MIC in the test with Streptococcus pneumoniae [2] was 32 µg/mL (≈ 73.2 µM); in the test on Streptococcus pneumoniae [3], more than 64 µg/mL; with Haemophilus influenzae, more than 64 µg/mL. Moreover, in the test with JIYOYE, the CC50 was 12 µg/mL (≈ 27.4 µM).

For the compound `O=C(O)c1cnc2nc3c(cc2c1O)OC[C@H]1CCCN31`, in the test on Streptococcus pneumoniae [1], half-maximal inhibition (IC50) required 10.5 µM. In addition, the figures for the MIC against Streptococcus pneumoniae [2], in the test on Streptococcus pneumoniae [3] and against Haemophilus influenzae were 1 µg/mL (≈ 3.48 µM), 8 µg/mL (≈ 27.8 µM) and 4 µg/mL (≈ 13.9 µM), respectively. Also, the CC50 in the test on JIYOYE is more than 100 µg/mL.

In the test on Streptococcus pneumoniae [1], `COc1ccc(Cn2cc(C(=O)O)c(=O)c3cc4c(nc32)N2CCC[C@@H]2CO4)c(OC)c1` came in with an IC50 of 229 µM. Besides, the MIC is 16 µg/mL (≈ 36.6 µM) in the test on Streptococcus pneumoniae [2], more than 64 µg/mL with Streptococcus pneumoniae [3] and more than 64 µg/mL in the test on Haemophilus influenzae. For the same compound, the CC50 in the test on JIYOYE stood at 6 µg/mL (≈ 13.7 µM).

`N[C@H]1C[C@H]2COc3cc4c(O)c(C(=O)O)cnc4nc3N2C1`: inhibition in the test on Streptococcus pneumoniae [1] was half-maximal at 2.7 µM (IC50). In addition, the MIC against Streptococcus pneumoniae [2], against Streptococcus pneumoniae [3] and against Haemophilus influenzae was more than 64 µg/mL each time. For the same compound, in the test on JIYOYE, the CC50 is more than 100 µg/mL.

As to `C[C@H]1Oc2cc3c(O)c(C(=O)O)cnc3nc2N2CCCC12` (single isomer, unassigned), the IC50 with Streptococcus pneumoniae [1] was 125 µM. The MIC came out at 32 µg/mL (≈ 106 µM) against Streptococcus pneumoniae [2], 64 µg/mL (≈ 212 µM) against Streptococcus pneumoniae [3] and 64 µg/mL (≈ 212 µM) with Haemophilus influenzae. In addition, in the test on JIYOYE, the CC50 is more than 100 µg/mL.

The compound `O=C(O)c1cn(C2CC2)c2cc(N3CCNCC3)c(F)cc2c1=O` [CIPROFLOXACIN] showed an IC50 in the test with Streptococcus pneumoniae [1] of 200 µM. In addition, the MIC in the test with Streptococcus pneumoniae [2] was determined as 16 µg/mL (≈ 48.3 µM); against Streptococcus pneumoniae [3], 2 µg/mL (≈ 6.04 µM).
